Rows were chosen to be rich in hits. Some 1.8% of all compounds tested hit in one or more screens of this group.
hiPSC survival: hiPSC single-cell survival enhancement; ATPlite luminescence; 100% = ROCK inhibitor wells, 0% = DMSO; survival enhancement, % at 20 µM; hit rate 0.044% among 360,000; AID 602274; in the data active means survival enhancement above about 18%;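 further: cells exposed to compounds for 16 hours before the ATP read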
FLuc act counter: firefly luciferase counter-screen for stimulation assays; ATPlite luciferase biochemical, luminescence, 10 min; 0 = ATP-free wells, 1 = DMSO control; activation factor at 10 µM; 200,000 tested, under 10 active; AID 1027;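 active means luciferase activation factor, scaled between plate controls, of at least 2 with compound at 10 µM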
Target sequence (P08659 whole entry, looked up): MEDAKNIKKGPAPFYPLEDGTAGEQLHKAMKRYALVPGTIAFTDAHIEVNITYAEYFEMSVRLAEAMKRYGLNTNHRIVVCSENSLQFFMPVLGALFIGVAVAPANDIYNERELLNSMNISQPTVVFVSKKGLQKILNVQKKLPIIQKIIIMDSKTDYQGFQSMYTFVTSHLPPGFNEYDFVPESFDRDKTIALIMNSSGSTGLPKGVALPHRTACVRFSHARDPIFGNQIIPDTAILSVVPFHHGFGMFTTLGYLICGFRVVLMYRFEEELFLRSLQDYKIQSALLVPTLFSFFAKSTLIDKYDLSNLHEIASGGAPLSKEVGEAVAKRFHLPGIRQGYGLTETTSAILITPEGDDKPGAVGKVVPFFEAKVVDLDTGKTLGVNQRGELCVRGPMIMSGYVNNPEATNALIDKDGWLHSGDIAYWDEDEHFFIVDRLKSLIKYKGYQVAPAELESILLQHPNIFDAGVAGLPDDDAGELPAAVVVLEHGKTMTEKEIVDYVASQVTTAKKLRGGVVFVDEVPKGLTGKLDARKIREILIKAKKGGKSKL
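Material: luciferase plus luciferin reagent, cell-free. Medium: PBS buffer for ATP. Also added: ATP substrate, dispensed from a 10.24 µM working solution in PBS. Doses: test compounds dosed from 2 mM stocks in 100% DMSO. Incubation: 10 min post-reagent at room temperature. Technique: light output (luminescence). Read-out basis: luminescence gain marking luciferase activators.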
PPC-1+TRAIL kill: kills PPC-1 cancer cells in the presence of TRAIL; PPC-1 cells + TRAIL, ATPLite viability luminescence; cell killing (% activity), % at 4 µM or 5 µM; AID 1443; hit rate 0.41% among 220,000;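 active means cell killing above 50% in the first pass at 4 µM, then a duplicate retest at 5 µM averaging 50% or more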;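 further: plate controls were cells with TRAIL plus DMSO for no effect and medium-only wells lacking cells for full effect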
MIN6 prolif-1: induces beta-cell replication in MIN6 cells; MIN6 cells proliferation, ATPlite luminescence, 48 h; cells starved in 0.2% serum; 100% = growth in 10% serum; proliferation, % at 10 µM; hit rate 0.29% among 330,000; AID 2380;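 active means compounds whose signal lies at least 3.5 SD above the mean of all wells on their plate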;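 further: 0% = DMSO-treated cells in low-serum medium and 100% = 10% serum control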
FLuc inhib CS: inhibits firefly luciferase, flagging false hits in luciferase inhibition screens | P08659 | hit rate 1.5% among 200,000 | inhibition, % at 10 µM | AID 1006 | ATPLite firefly luciferase biochemical luminescence, 10 min;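 active means inhibition above about 50% when tested at 10 µM, limit read from the data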
TRAIL sens C8: caspase-8 TRAIL sensitization; NB7+C8 cells + TRAIL, ATPlite viability luminescence; inhibition (viability loss, TRAIL sensitization), % at 10 µM; hit rate 1% among 360,000; AID 624354;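 active means compounds causing at least 50% loss of cell viability in the single-dose screen, relative to plate controls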
MIN6 prolif-2: MIN6 beta-cell replication induction, confirmed; shares compounds with MIN6 prolif-1; MIN6 beta-cell proliferation, ATPlite luminescence, 48 h; cells kept in 0.2% serum; scaled between 0.2% and 10% serum; proliferation increase, % at 50 µM; 920 tested, under 10 active;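 active means proliferation increase above 40% at any of the four tested concentrations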
Starred values were filed as active, the others as inactive; x = no result shown.

SMILES | hiPSC survival | FLuc act counter | PPC-1+TRAIL kill | MIN6 prolif-1 | FLuc inhib CS | TRAIL sens C8 | MIN6 prolif-2
CC(C)(C)c1ccc(C(=O)NCCC(=O)NCc2ccc(F)cc2)cc1 | 0 | x | x | x | x | 7 | x
COC(=O)c1ccc(OC(=O)c2cccnc2SC)cc1 | 1 | x | x | -1 | x | -10 | x
O=C(c1cccs1)N1CCN(C(=O)c2cccs2)C1=S | -2 | x | x | x | x | 13 | x
COCCc1ncc(CN2CCCCC2C(=O)Nc2ccc(Oc3ccccc3)nc2)cn1 (centres undefined) | 1 | x | x | 10* | x | 3 | -2
Cc1ccc(OCCNC(=O)CCNS(=O)(=O)c2ccc3ccccc3c2)cc1 | 0 | x | x | -1 | x | -13 | x
COCCCNC(=S)NCCCNc1nc2cc3c(cc2cc1C#N)OCO3 | -1 | 1 | -20 | 5.8* | -1 | -13 | 4
O=C(COC(=O)c1ccccn1)NCc1cccs1 | 0 | x | x | 1 | x | -7 | x
COC(=O)C1CCN(C(=O)COC(=O)C2CCN(S(=O)(=O)c3ccc(C)c(C)c3)CC2)CC1 | 0 | x | x | -5 | x | -1 | x
C/C(=N/NS(=O)(=O)c1ccc(CC(C)C)cc1)c1ccncc1 | 0 | x | x | -2 | x | 15 | x
C=CCNC(=O)c1ccc2c3n(nc2c1)-c1ccc(Cl)cc1CO3 | -4 | x | x | -4 | x | 23 | x
Cc1ccc(Cn2cc(CN3CC(N4CCCC4)CS3(=O)=O)nn2)cc1 (centres undefined) | 2 | x | x | x | x | -9 | x
CC1CCN(CC(=O)Nc2nc(-c3ccccc3)cs2)CC1 | 2 | x | x | 6.2* | x | -1 | -6
Cc1ccc2nc(-c3ccc(SCC(=O)Nc4nc(C)cs4)nc3)[nH]c2c1 | -1 | 0.7 | 48 | -3 | 28 | 48 | x
COC(=O)C1CN(C(=O)C(C)Oc2ccc(C(C)C)cc2)c2ccccc2O1 (centres undefined) | 0 | x | x | 1 | x | -12 | x
O=C(Cn1cnc2ccccc21)Nc1cccc([N+](=O)[O-])c1 | -1 | 0.9 | 29 | 8.2* | 6 | 5 | -3
CCc1ccc(OCc2ccc(C(=O)NCc3ccccn3)o2)cc1 | 9 | 1 | -31 | -3 | 0 | -1 | x
CCNC(=O)COC(=O)c1ccc(S(=O)(=O)N2CCCCCC2)cc1 | -1 | 1 | 4 | 5.4* | -5 | -5 | 0
O=C(N/N=C/c1cc([N+](=O)[O-])cc([N+](=O)[O-])c1O)/C(=C\c1cccs1)NC(=O)c1ccccc1 | -2 | 1 | 36 | 0.0* | -3 | -2 | -4
CN1CCN(S(=O)(=O)c2ccccc2)C(c2ccccc2)C1 (centres undefined) | -5 | x | x | 0 | x | 0 | x
O=C(O)C1CCCCC1C(=O)NCCCc1ccccc1 (centres undefined) | -1 | 1.1 | 2 | 9.0* | -8 | -19 | -3
COc1ccc(N(CC(=O)NCCc2ccccc2)C(=O)c2csnn2)cc1OC | 0 | x | x | 6.2* | x | 8 | 0
Cc1cc2c(ncn2C(C)C)c(NS(=O)(=O)c2ccc(F)cc2)c1C | 2 | 1 | 16 | 8.9* | 0 | 5 | -4
Cc1[nH]c2ccc(C(=O)OC(C)C(=O)NC3CCCCC3C)cc2c1C (centres undefined) | 1 | x | x | 13* | x | 1 | -6
CCN1CCN(C(=O)C2CCN(S(=O)(=O)c3ccc(SC)cc3)CC2)CC1 | 0 | x | x | 16* | x | 4 | -1
CCCNC(=O)c1n[nH]c(=O)c2ccccc12 | 6 | 1 | 5 | 5.6* | -1 | 0 | 2
CS(=O)(=O)N1CCCC(C(=O)NCCN2CCC(Cc3ccccc3)CC2)C1 (centres undefined) | 2 | 1.1 | 7 | 5.4* | -6 | -2 | -5
CNc1cncc(-c2cccc(C(=O)N(C)C)c2)n1 | -1 | x | x | x | x | -2 | x
CCCOc1nc(SCCC)nc2c1cnn2-c1ccccc1 | 0 | x | -1 | -4 | x | 0 | x
O=C(Cc1cccs1)N1CCN(S(=O)(=O)c2ccccc2)CC1 | 0 | 1.1 | 9 | 7.2* | -7 | -2 | -2
